These results are taken from ChEMBL document CHEMBL4190310, “Identification of 3,4-dihydro-2H-thiochromene 1,1-dioxide derivatives with a phenoxyethylamine group as highly potent and selective α1D adrenoceptor antagonists” (Eur J Med Chem, 2017).

Data set [1] concerns the target T1, Alpha-1B adrenergic receptor (Homo sapiens, UniProt P35368).
T1 sequence (P35368 whole entry): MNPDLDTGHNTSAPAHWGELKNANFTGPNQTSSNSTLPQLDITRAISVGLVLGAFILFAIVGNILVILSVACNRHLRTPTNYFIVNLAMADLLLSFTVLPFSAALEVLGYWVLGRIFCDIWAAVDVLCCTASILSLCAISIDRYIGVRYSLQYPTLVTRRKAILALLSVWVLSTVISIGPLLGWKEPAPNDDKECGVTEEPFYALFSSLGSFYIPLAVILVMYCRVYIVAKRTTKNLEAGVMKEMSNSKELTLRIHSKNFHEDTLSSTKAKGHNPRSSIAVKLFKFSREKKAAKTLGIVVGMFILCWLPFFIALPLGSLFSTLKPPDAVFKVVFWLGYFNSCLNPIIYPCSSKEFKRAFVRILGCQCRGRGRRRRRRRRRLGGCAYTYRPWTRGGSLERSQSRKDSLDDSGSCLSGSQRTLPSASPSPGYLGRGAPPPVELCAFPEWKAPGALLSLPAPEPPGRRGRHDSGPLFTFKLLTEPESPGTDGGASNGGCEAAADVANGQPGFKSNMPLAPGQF
The data set is described as follows: Displacement of 7-methoxy-[3H]-prazosin from human alpha1B-adrenoreceptor expressed in CHOK1 cell membranes after 60 mins by TopCount liquid scintillation counting method. In outline:
(§1)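 Membranes (10 µg protein per receptor subtype) incubated with 2.5 nmol/L 7-methoxy-[3H]-prazosin and test compound at 12 concentrations. Buffer: 50 mmol/L Tris-HCl pH 7.5, 10 mmol/L MgCl2, 5 mmol/L EDTA, 0.5% BSA. Incubated 60 min at room temperature, then filtered on GF/C and washed with Tris-HCl. Nonspecific binding set with 10 µmol/L phentolamine. IC50 from logistic regression; Ki = IC50/(1 + [ligand]/Kd).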

Data set [2] deals with T2, Alpha-1D adrenergic receptor (Homo sapiens, UniProt P25100).
T2 sequence (P25100 whole entry): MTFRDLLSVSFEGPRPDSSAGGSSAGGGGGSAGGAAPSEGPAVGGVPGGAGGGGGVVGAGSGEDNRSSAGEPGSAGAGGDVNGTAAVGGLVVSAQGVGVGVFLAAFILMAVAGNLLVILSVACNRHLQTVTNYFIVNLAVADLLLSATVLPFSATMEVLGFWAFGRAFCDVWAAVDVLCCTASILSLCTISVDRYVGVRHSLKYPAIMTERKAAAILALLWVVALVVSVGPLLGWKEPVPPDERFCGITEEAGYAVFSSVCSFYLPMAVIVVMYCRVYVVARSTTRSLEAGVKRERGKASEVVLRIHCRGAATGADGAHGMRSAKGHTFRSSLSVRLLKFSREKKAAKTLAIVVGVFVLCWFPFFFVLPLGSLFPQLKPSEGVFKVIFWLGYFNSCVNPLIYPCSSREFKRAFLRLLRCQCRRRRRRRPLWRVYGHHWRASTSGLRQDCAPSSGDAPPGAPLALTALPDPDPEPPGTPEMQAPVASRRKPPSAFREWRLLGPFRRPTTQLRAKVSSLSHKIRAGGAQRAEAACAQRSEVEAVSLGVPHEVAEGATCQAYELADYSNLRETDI
Put plainly: Displacement of 7-methoxy-[3H]-prazosin from human alpha1D-adrenoreceptor expressed in CHOK1 cell membranes after 60 mins by TopCount liquid scintillation counting method. Summed up: as §1

Data set [3] concerns the target T3, Alpha-1A adrenergic receptor (Homo sapiens, UniProt P35348).
T3 sequence (P35348 whole entry): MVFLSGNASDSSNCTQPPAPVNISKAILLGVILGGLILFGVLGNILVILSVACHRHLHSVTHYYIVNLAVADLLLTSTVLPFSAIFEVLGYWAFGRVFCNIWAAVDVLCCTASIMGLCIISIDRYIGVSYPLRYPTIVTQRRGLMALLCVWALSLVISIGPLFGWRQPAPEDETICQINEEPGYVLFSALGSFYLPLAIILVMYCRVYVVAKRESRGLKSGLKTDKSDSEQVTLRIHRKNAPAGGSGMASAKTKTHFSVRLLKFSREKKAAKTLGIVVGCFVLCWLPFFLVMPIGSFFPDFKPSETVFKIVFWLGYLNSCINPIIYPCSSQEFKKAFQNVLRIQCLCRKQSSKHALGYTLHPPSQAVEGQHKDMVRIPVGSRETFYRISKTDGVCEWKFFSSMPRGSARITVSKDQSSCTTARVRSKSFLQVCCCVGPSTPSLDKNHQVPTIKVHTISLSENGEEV
The data set is described as follows: Displacement of 7-methoxy-[3H]-prazosin from human alpha1A-adrenoreceptor expressed in CHOK1 cell membranes after 60 mins by TopCount liquid scintillation counting method. In outline: as §1

The target of another data set is CYP3A4 (Homo sapiens, UniProt P08684). Put plainly: Inhibition of human microsomal CYP3A4 at 10 uM after 10 mins by LC-MS/MS analysis relative to control. To be noted: microsomes. In kind it is ADME. In outline:
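Reversible inhibition test. Midazolam substrate incubated with 0.1 mg/mL human liver microsomes and 10 µM test compound for 10 min at 37 °C. Stopped with acetonitrile/water.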

Data set [4] addresses T4, Alpha-1D adrenergic receptor (Rattus norvegicus) (UniProt P23944).
T4 sequence (whole entry): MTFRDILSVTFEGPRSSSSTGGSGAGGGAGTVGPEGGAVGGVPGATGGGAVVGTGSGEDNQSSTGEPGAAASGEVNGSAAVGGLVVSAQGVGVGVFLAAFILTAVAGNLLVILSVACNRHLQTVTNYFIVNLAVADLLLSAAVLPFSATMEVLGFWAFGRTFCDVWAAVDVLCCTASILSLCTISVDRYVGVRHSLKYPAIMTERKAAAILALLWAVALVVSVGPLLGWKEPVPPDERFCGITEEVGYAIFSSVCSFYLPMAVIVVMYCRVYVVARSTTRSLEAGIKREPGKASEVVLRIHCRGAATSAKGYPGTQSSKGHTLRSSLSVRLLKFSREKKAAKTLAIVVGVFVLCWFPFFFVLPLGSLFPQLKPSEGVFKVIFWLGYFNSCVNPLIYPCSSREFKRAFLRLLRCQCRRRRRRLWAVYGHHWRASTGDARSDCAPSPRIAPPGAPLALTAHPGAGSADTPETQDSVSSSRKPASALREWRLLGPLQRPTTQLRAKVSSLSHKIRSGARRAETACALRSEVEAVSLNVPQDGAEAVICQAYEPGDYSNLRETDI
Put plainly: Antagonist activity at alpha1D-adrenoreceptor in Wistar rat bladder strips assessed as relaxation of PHE-induced contractile response after 30 mins. The data set is classed as functional.

The species entered for data set [5] is Homo sapiens. The data set is described as follows: Selectivity ratio of Ki for human alpha1B-adrenoreceptor to Ki for human alpha1D-adrenoreceptor.
The species named for data set [6] is Homo sapiens. The data set is described as follows: Selectivity ratio of Ki for human alpha1A-adrenoreceptor to Ki for human alpha1D-adrenoreceptor.

Each structure is given as a SMILES string.

CYP3A4, sequence (P08684 whole entry): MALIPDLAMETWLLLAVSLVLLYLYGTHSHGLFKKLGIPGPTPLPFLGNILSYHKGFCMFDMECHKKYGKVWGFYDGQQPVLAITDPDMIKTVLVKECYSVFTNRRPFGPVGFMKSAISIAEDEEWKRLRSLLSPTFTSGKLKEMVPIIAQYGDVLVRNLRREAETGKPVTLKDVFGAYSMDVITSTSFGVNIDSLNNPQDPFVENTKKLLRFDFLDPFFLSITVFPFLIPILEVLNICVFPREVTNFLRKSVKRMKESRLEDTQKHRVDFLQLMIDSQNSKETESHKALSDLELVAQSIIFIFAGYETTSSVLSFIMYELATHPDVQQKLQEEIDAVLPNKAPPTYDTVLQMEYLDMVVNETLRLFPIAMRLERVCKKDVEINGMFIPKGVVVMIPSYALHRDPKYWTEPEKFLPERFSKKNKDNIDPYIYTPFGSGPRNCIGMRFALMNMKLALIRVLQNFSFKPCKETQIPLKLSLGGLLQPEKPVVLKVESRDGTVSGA

As to `O=S1(=O)CC(NCCOc2cc(F)ccc2Cl)c2ccccc21` (stereo unspecified), the Ki in data set [1] was greater than 120 nM; in data set [2], greater than 94 nM; in data set [3], greater than 270 nM.
The molecule `CS(=O)(=O)c1ccc2c(c1)C(NCCOc1cc(F)ccc1F)CCS2(=O)=O` (stereo unspecified) registered a Ki in data set [2] of 310 nM. The same molecule showed an inhibition at 10 min, 10 µM at CYP3A4 of 5.2%.
Regarding `CS(=O)(=O)c1ccccc1CNCCOc1cc(F)ccc1Cl`, the Ki in data set [1] is greater than 120 nM; in data set [2], 4.3 nM; in data set [3], greater than 270 nM. The IC30 in data set [4] was 140 nM.
On to `COc1cccc2c1S(=O)(=O)CCC2NCCOc1cc(F)ccc1F` (stereo unspecified), for which the Ki in data set [2] was 170 nM. Moreover, at CYP3A4, the inhibition at 10 min, 10 µM came to 17.1%.
For `CC(NCCOc1cc(F)ccc1Cl)c1ccccc1S(C)(=O)=O` (stereo unspecified), the Ki in data set [1] was greater than 120 nM; in data set [2], greater than 94 nM; in data set [3], greater than 270 nM.
On the same counts, the results for `CS(=O)(=O)c1ccccc1CCCNCCOc1cc(F)ccc1Cl` are 44 nM, 9.1 nM and 50 nM.
`COc1ccc2c(c1)S(=O)(=O)CCC2NCCOc1cc(F)ccc1F` (stereo unspecified): the affinity in data set [2], expressed as Ki, was 38 nM. The molecule further displayed an inhibition at 10 min, 10 µM against CYP3A4 of 34.3%.
In data set [2], `O=S1(=O)CCC(NCCOc2cc(F)ccc2F)c2cc(F)ccc21` (stereo unspecified) came in with a Ki of 12 nM. Also, the inhibition at 10 min, 10 µM against CYP3A4 is 23.1%.
In the case of `Fc1ccc(Cl)c(OCCNCc2cccc(Cl)c2)c1`, the inhibition constant Ki in data set [1] is greater than 120 nM; in data set [2], 65 nM; in data set [3], greater than 270 nM.
As for `O=S1(=O)CCC(NCCOc2cc(F)ccc2Cl)c2ccccc21` (stereo unspecified), the inhibition constant Ki is greater than 120 nM in data set [1], 3.9 nM in data set [2] and greater than 270 nM in data set [3]. On CYP3A4, the inhibition at 10 min, 10 µM is 52.3%. Besides, the IC30 in data set [4] is 54 nM.
For `CNc1ccc2c(c1)[C@H](NCCOc1cc(F)ccc1F)CCS2(=O)=O`, the inhibitory constant (Ki) in data set [1] is greater than 1200 nM; in data set [2], 62 nM; in data set [3] it was 1200 nM. Also, the Ratio Ki in the data set filed under Homo sapiens [5] is greater than 20; in the data set filed under Homo sapiens [6], 19. For the same molecule, the inhibition at 10 min, 10 µM at CYP3A4 was found to be 26.7%.
For the molecule `CS(=O)(=O)c1ccc(Cl)cc1CNCCOc1cc(F)ccc1Cl`, the inhibition constant (Ki) in data set [1] is 1100 nM; in data set [2], 17 nM; in data set [3], 1800 nM. Moreover, the Ratio Ki in the data set listed under Homo sapiens [5] amounted to 65; in the data set listed under Homo sapiens [6], 110. Moreover, the IC30 in data set [4] is 250 nM.
With `CS(=O)(=O)c1ccccc1CCNCCOc1cc(F)ccc1Cl`, the Ki in data set [1] is 30 nM; in data set [2] it was 8.6 nM; in data set [3], 150 nM.
In data set [2], `COc1ccc2c(c1)C(NCCOc1cc(F)ccc1F)CCS2(=O)=O` (stereo unspecified) showed a Ki of 1.5 nM. This molecule also showed an inhibition at 10 min, 10 µM on CYP3A4 of 22.7%.
For `CNc1ccc2c(c1)[C@@H](NCCOc1cc(F)ccc1F)CCS2(=O)=O`, the figures for the Ki in data set [1], in data set [2] and in data set [3] were 150 nM, 0.3 nM and 130 nM, respectively. Besides, the figures for the Ratio Ki in the data set filed under Homo sapiens [5] and in the data set filed under Homo sapiens [6] were 500 and 430, respectively. For the same molecule, at CYP3A4, the inhibition at 10 min, 10 µM stood at 20.7%. Further, in data set [4], the IC30 came out at 5.5 nM.
Regarding `COc1cccc2c1C(NCCOc1cc(F)ccc1F)CCS2(=O)=O` (stereo unspecified), the affinity in data set [2] corresponds to a Ki of 9.5 nM. In addition, on CYP3A4, the inhibition at 10 min, 10 µM was found to be 28.6%.
On the same counts, the results for `NC(=O)c1ccc2c(c1)C(NCCOc1cc(F)ccc1F)CCS2(=O)=O` (stereo unspecified) are 86 nM and 12.5%.
Taken in the same sequence, the figures for `O=S1(=O)CCC(NCCOc2cc(F)ccc2F)c2ccccc21` (stereo unspecified) were 17 nM and 26.5%.
On to `CNc1ccc2c(c1)C(NCCOc1cc(F)ccc1F)CCS2(=O)=O` (stereo unspecified), for which the Ki in data set [1] was 430 nM; in data set [2], 0.85 nM; in data set [3], 350 nM. Besides, the Ratio Ki in the data set filed under Homo sapiens [5] was found to be 510; in the data set listed under Homo sapiens [6], 410. The inhibition at 10 min, 10 µM at CYP3A4 was determined as 26.1%. In addition, the IC30 in data set [4] was 80 nM.

Usually Ki stands for the equilibrium dissociation constant of an inhibitor or competing ligand from its target. Higher therefore signals lower affinity. Usually inhibition stands for the drop in the measured response relative to a control, in per cent. A lower inhibition goes with a weak effect. For orientation: IC30 means the concentration needed for an effect of 30%.
